From ChEMBL document CHEMBL2390844, “Evaluation of bioactivities of chlorokojic acid derivatives against dermatophytes couplet with cytotoxicity” (Bioorg Med Chem Lett, 2013)
In brackets after ≈: the same amount, converted by molar mass.

Key:
[1] = Cytotoxicity against human HeLa cells; type: cell-based; details: read-out: MNCC
How it was run: (§1)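 Maximum non-toxic concentration (MNTC) determined in HeLa and MRC-5 cells by a previously described method, based on cellular morphological alteration.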

[2] = Cytotoxicity against human MRC5 cells; type: cell-based; details: read-out: MNCC; how it was run: as §1
Epidermophyton floccosum [3] = test: Antidermatophytic activity against Epidermophyton floccosum isolate after 7 days by broth microdilution method; type: functional; details: 168 h
How it was run: (§2)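 Broth microdilution per CLSI in RPMI 1640 with L-glutamine, no bicarbonate, buffered to pH 7.0 with 0.165 M MOPS, filter-sterilized. Test dilution series 128-0.0625 μg mL⁻¹; sterility and growth (inoculum) controls on each plate. Wells inoculated, incubated 28°C for 7 days, read visually with an inverted mirror; MIC recorded. Triplicate.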

Epidermophyton floccosum [4] = test: Antidermatophytic activity against Epidermophyton floccosum RSKK 3027 after 7 days by broth microdilution method; type: functional; details: RSKK 3027, 168 h; how it was run: as §2
Nannizzia gypsea [5] = test: Antidermatophytic activity against Microsporum gypseum isolate after 7 days by broth microdilution method; type: functional; details: 168 h; how it was run: as §2
Nannizzia gypsea [6] = test: Antidermatophytic activity against Microsporum gypseum NCPF 580 after 7 days by broth microdilution method; type: functional; details: NCPF 580, 168 h; how it was run: as §2
[7] = Antidermatophytic activity against Trichophyton mentagrophytes var. erinacei isolate after 7 days by broth microdilution method; type: functional; details: Arthroderma benhamiae; how it was run: as §2
[8] = Antidermatophytic activity against Trichophyton mentagrophytes var. erinacei NCPF 375 after 7 days by broth microdilution method; type: functional; details: Arthroderma benhamiae; how it was run: as §2

Row | SMILES | MNTC [1] | MNTC [2] | MIC (Epidermophyton floccosum [3]) | MIC (Epidermophyton floccosum [4]) | MIC (Nannizzia gypsea [5]) | MIC (Nannizzia gypsea [6]) | MIC [7] | MIC [8]
1 | N#CC1(c2ccccc2)CCN(Cc2oc(CCl)cc(=O)c2O)CC1 | ≥ 256 µg/mL | ≥ 256 µg/mL | 32 µg/mL (≈ 89.2 µM) | 16 µg/mL (≈ 44.6 µM) | 32 µg/mL (≈ 89.2 µM) | 16 µg/mL (≈ 44.6 µM) | 32 µg/mL (≈ 89.2 µM) | 16 µg/mL (≈ 44.6 µM)
2 | O=c1cc(CCl)oc(CN2CCN(c3ccc(C(F)(F)F)cc3)CC2)c1O | – | ≥ 128 µg/mL | 64 µg/mL (≈ 159 µM) | 32 µg/mL (≈ 79.4 µM) | 64 µg/mL (≈ 159 µM) | 32 µg/mL (≈ 79.4 µM) | 64 µg/mL (≈ 159 µM) | 32 µg/mL (≈ 79.4 µM)
3 | O=c1cc(CCl)oc(CN2CCN(c3ccc(F)cc3)CC2)c1O | – | ≥ 128 µg/mL | 16 µg/mL (≈ 45.4 µM) | 8 µg/mL (≈ 22.7 µM) | 16 µg/mL (≈ 45.4 µM) | 8 µg/mL (≈ 22.7 µM) | 8 µg/mL (≈ 22.7 µM) | 8 µg/mL (≈ 22.7 µM)
4 | O=c1cc(CCl)oc(CN2CCN(c3ccccc3)CC2)c1O | ≥ 256 µg/mL | ≥ 256 µg/mL | 8 µg/mL (≈ 23.9 µM) | 4 µg/mL (≈ 11.9 µM) | 8 µg/mL (≈ 23.9 µM) | 8 µg/mL (≈ 23.9 µM) | 16 µg/mL (≈ 47.8 µM) | 8 µg/mL (≈ 23.9 µM)
5 | Cc1ccccc1CN1CCN(Cc2oc(CCl)cc(=O)c2O)CC1 | ≥ 512 µg/mL | ≥ 512 µg/mL | 32 µg/mL (≈ 88.2 µM) | 16 µg/mL (≈ 44.1 µM) | 32 µg/mL (≈ 88.2 µM) | 16 µg/mL (≈ 44.1 µM) | 32 µg/mL (≈ 88.2 µM) | 16 µg/mL (≈ 44.1 µM)
6 | O=c1cc(CCl)oc(CN2CC=C(c3ccc(Cl)cc3)CC2)c1O | ≥ 256 µg/mL | ≥ 256 µg/mL | 8 µg/mL (≈ 21.8 µM) | 8 µg/mL (≈ 21.8 µM) | 8 µg/mL (≈ 21.8 µM) | 8 µg/mL (≈ 21.8 µM) | 8 µg/mL (≈ 21.8 µM) | 8 µg/mL (≈ 21.8 µM)
7 | O=c1cc(CCl)oc(CN2CC=C(c3ccc(F)cc3)CC2)c1O | ≥ 256 µg/mL | ≥ 256 µg/mL | 16 µg/mL (≈ 45.7 µM) | 16 µg/mL (≈ 45.7 µM) | 16 µg/mL (≈ 45.7 µM) | 16 µg/mL (≈ 45.7 µM) | 16 µg/mL (≈ 45.7 µM) | 16 µg/mL (≈ 45.7 µM)
8 | Cc1cccc(N2CCN(Cc3oc(CCl)cc(=O)c3O)CC2)c1C | ≥ 256 µg/mL | ≥ 256 µg/mL | 16 µg/mL (≈ 44.1 µM) | 8 µg/mL (≈ 22 µM) | 16 µg/mL (≈ 44.1 µM) | 8 µg/mL (≈ 22 µM) | 8 µg/mL (≈ 22 µM) | 4 µg/mL (≈ 11 µM)
9 | O=c1cc(CCl)oc(CN2CC=C(c3ccccc3)CC2)c1O | ≥ 256 µg/mL | ≥ 256 µg/mL | 16 µg/mL (≈ 48.2 µM) | 8 µg/mL (≈ 24.1 µM) | 16 µg/mL (≈ 48.2 µM) | 8 µg/mL (≈ 24.1 µM) | 16 µg/mL (≈ 48.2 µM) | 8 µg/mL (≈ 24.1 µM)
10 | O=c1cc(CCl)oc(CN2CCN(Cc3cccc(C(F)(F)F)c3)CC2)c1O | ≥ 512 µg/mL | ≥ 512 µg/mL | 8 µg/mL (≈ 19.2 µM) | 4 µg/mL (≈ 9.6 µM) | 8 µg/mL (≈ 19.2 µM) | 4 µg/mL (≈ 9.6 µM) | 8 µg/mL (≈ 19.2 µM) | 4 µg/mL (≈ 9.6 µM)
11 | O=c1cc(CCl)oc(CN2CCN(Cc3c(Cl)cccc3Cl)CC2)c1O | ≥ 256 µg/mL | ≥ 512 µg/mL | 8 µg/mL (≈ 19.2 µM) | 4 µg/mL (≈ 9.58 µM) | 8 µg/mL (≈ 19.2 µM) | 4 µg/mL (≈ 9.58 µM) | 8 µg/mL (≈ 19.2 µM) | 4 µg/mL (≈ 9.58 µM)
12 | O=C(C1CCCCC1)N1CCN(Cc2oc(CCl)cc(=O)c2O)CC1 | ≥ 128 µg/mL | ≥ 128 µg/mL | 32 µg/mL (≈ 86.8 µM) | 16 µg/mL (≈ 43.4 µM) | 32 µg/mL (≈ 86.8 µM) | 16 µg/mL (≈ 43.4 µM) | 16 µg/mL (≈ 43.4 µM) | 8 µg/mL (≈ 21.7 µM)
13 | Cc1cccc(CN2CCN(Cc3oc(CCl)cc(=O)c3O)CC2)c1 | ≥ 512 µg/mL | ≥ 512 µg/mL | 32 µg/mL (≈ 88.2 µM) | 16 µg/mL (≈ 44.1 µM) | 32 µg/mL (≈ 88.2 µM) | 16 µg/mL (≈ 44.1 µM) | 16 µg/mL (≈ 44.1 µM) | 16 µg/mL (≈ 44.1 µM)
14 | O=c1cc(CCl)occ1O | ≥ 256 µg/mL | ≥ 256 µg/mL | 16 µg/mL (≈ 99.7 µM) | 8 µg/mL (≈ 49.8 µM) | 4 µg/mL (≈ 24.9 µM) | 2 µg/mL (≈ 12.5 µM) | 8 µg/mL (≈ 49.8 µM) | 4 µg/mL (≈ 24.9 µM)
15 | CN(C/C=C/C#CC(C)(C)C)Cc1cccc2ccccc12 [TERBINAFINE] | – | – | 0.5 µg/mL (≈ 1.72 µM) | 0.25 µg/mL (≈ 0.858 µM) | 0.5 µg/mL (≈ 1.72 µM) | 0.25 µg/mL (≈ 0.858 µM) | 0.25 µg/mL (≈ 0.858 µM) | 0.125 µg/mL (≈ 0.429 µM)
